Laboratory results reported in ChEMBL document CHEMBL1671645, “Pharmacokinetics and absorption of posaconazole oral suspension under various gastric conditions in healthy volunteers” (Antimicrob Agents Chemother, 2009).

Assays:
[1] = AUC in fasted healthy human at 400 mg administered as single dose suspension coadministered with acidic carbonated beverage and proton pump inhibitor; assay type: ADME, organism-based; details: plasma
How it was run: (§1)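 This was a four-way crossover in 12 healthy subjects with 7–10 day washouts. Each took one fasting 400 mg oral suspension dose, with 12 oz ginger ale and/or esomeprazole 40 mg once each morning on days −2 to 1, with dosing on day 1. Plasma was sampled 0–168 h and measured by LC-MS/MS (LLOQ 5.00 ng/ml). Analysis was noncompartmental, with CL/F = dose/AUC_I and V/F = (CL/F)/K.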

Homo sapiens [2] = assay: Toxicity in healthy human assessed as adverse events at 200 mg QID, po administered as suspension for 7 days; assay type: organism-based; details: in vivo, 168 h
How it was run: (§2)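 Healthy volunteers monitored for adverse events, vital signs, clinical laboratory values and 12-lead ECG. Adverse events tabulated by body system or organ class and severity and summarized by treatment across the crossover regimens.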

[3] = AUC in healthy human at 400 mg administered as single dose suspension coadministered with nutritional supplement and 10 mg metoclopramide; assay type: ADME, organism-based; details: plasma
How it was run: (§3)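 A three-way crossover in 13 healthy subjects gave one 400 mg oral suspension dose with a nutritional supplement, either alone, with metoclopramide 10 mg orally three times daily on the day before and the day of dosing, or with a single 4 mg dose of loperamide. Plasma was taken 0–168 h for LC-MS/MS. Analysis was noncompartmental.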

Homo sapiens [4] = assay: Apparent total body clearance in fasted healthy human at 200 mg QID, po administered as suspension for 7 days; assay type: ADME, organism-based; details: in vivo, 168 h
How it was run: (§4)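 Twelve healthy subjects took oral suspension for 7 days as 400 mg BID or 200 mg QID, either fasting or with a Boost-type nutritional supplement, in a crossover with 14–21 day washouts. Nonfat snacks of 800 cal/day or less were allowed. Plasma was sampled 0–168 h after the day-7 morning dose only and analysed by LC-MS/MS. AUC is AUC_τ, normalized to dose.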

[5] = Apparent volume of distribution in healthy human at 400 mg administered as single dose suspension coadministered with nutritional supplement and 10 mg metoclopramide; assay type: ADME, organism-based; details: in vivo, po, read-out: Vc/F; how it was run: as §3
[6] = (§5) Cmax in fasted healthy human plasma at 400 mg administered as single dose suspension; assay type: ADME, organism-based; set-up: dose 400 mg
Homo sapiens [7] = assay: Toxicity in healthy human assessed as adverse events at 400 mg administered as single dose suspension coadministered with proton pump inhibitor; assay type: organism-based; set-up: scale not given: the % may be the effect or the level left; details: in vivo; how it was run: as §2
Homo sapiens [8] = assay: Toxicity in healthy human assessed as headache at 400 mg BID, po administered as suspension for 7 days coadministered with nutritional supplement; assay type: organism-based; details: in vivo, 168 h
How it was run: (§6)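 Healthy volunteers (n = 12) took oral posaconazole suspension (40 mg/ml) for 7 days in a four-way randomized crossover with a 14- to 21-day washout. Subjects stayed fasted throughout, with nonfat snacks up to 800 cal/day allowed. Where given, Boost was taken with each dose. Safety covered adverse events, vital signs, clinical labs and 12-lead ECG, with AEs tabulated by body system and severity per treatment.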

[9] = Cmax in plasma in hematopoietic stem cell transplant recipient human with GVHD and diarrhea; assay type: ADME, organism-based
[10] = Tmax in fasted healthy human at 400 mg administered as single dose suspension coadministered with acidic carbonated beverage; assay type: ADME, organism-based; details: in vivo
How it was run: (§7)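 Single oral suspension dose in fasting healthy volunteers, alone, with 12 oz ginger ale, after esomeprazole 40 mg once each morning days −2 to 1, or both; four-way crossover, 7–10-day washout. EDTA plasma 0–168 h. LC-MS/MS (LLOQ 5.00 ng/ml). t1/2 = ln(2)/K from terminal log-linear regression; Tmax median.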

[11] = Apparent total body clearance in fasted healthy human at 400 mg administered as single dose suspension coadministered with acidic carbonated beverage and proton pump inhibitor; assay type: ADME, organism-based; details: in vivo; how it was run: as §1
[12] = Cmax in fasted healthy human plasma at 400 mg administered as single dose suspension after 20 mins after consumption of high fat meal; assay type: ADME, organism-based; set-up: dose 400 mg
How it was run: (§8)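 In a crossover of 12 healthy subjects, each took a single 400 mg oral suspension dose 5 min before, midway through (about 10 min into a 20-min meal), or 20 min after a high-fat meal of about 50 g fat. Plasma was drawn 0–168 h and measured by LC-MS/MS. Parameters are noncompartmental, with AUC to the last measurable time.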

[13] = Tmax in fasted healthy human at 400 mg administered as single dose suspension coadministered with proton pump inhibitor; assay type: ADME, organism-based; details: in vivo; how it was run: as §7
[14] = Cmax in fasted healthy human plasma at 400 mg administered as single dose suspension coadministered with proton pump inhibitor; assay type: ADME, organism-based; set-up: dose 400 mg; how it was run: as §1
[15] = Tmax in healthy human at 400 mg BID, po administered as suspension for 7 days coadministered with nutritional supplement; assay type: ADME, organism-based; details: in vivo
How it was run: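 Healthy volunteers given oral suspension (40 mg/ml) for 7 days, fasted or with nutritional supplement (Boost); four-way crossover, 14–21-day washout, nonfat snacks ≤800 cal/day allowed. On day 7 only the morning dose was given; plasma sampled predose to 168 h after it. LC-MS/MS (LLOQ 5.00 ng/ml). t1/2 = ln(2)/K from log-linear terminal slope; Tmax as median.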

[16] = Apparent total body clearance in healthy human at 400 mg administered as single dose suspension coadministered with nutritional supplement; assay type: ADME, organism-based; details: in vivo; how it was run: as §3
[17] = Cmax in healthy human plasma at 400 mg administered as single dose suspension coadministered with nutritional supplement and 10 mg metoclopramide; assay type: ADME, organism-based; set-up: dose 400 mg; how it was run: as §3
[18] = Tmax in fasted healthy human at 400 mg administered as single dose suspension 5 mins before consumption of high fat meal; assay type: ADME, organism-based; details: in vivo
How it was run: (§9)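 Single oral suspension dose in healthy volunteers while fasting, 5 min before, midway through (about 10 min into a 20-min meal), or 20 min after a high-fat meal (approx 50 g fat); four-way crossover, 7–10-day washout. Plasma 0–168 h by LC-MS/MS (LLOQ 5.00 ng/ml). t1/2 = ln(2)/K; Tmax median.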

[19] = AUC in fasted healthy human at 400 mg administered as single dose suspension 5 mins before consumption of high fat meal; assay type: ADME, organism-based; details: plasma; how it was run: as §8
[20] = Apparent volume of distribution in healthy human at 400 mg administered as single dose suspension coadministered with nutritional supplement; assay type: ADME, organism-based; details: in vivo; how it was run: as §3
Homo sapiens [21] = assay: Toxicity in healthy human assessed as headache at 400 mg BID, po administered as suspension for 7 days; assay type: organism-based; details: in vivo, 168 h; how it was run: as §6
[22] = Apparent volume of distribution in fasted healthy human at 400 mg administered as single dose suspension after 20 mins after consumption of high fat meal; assay type: ADME, organism-based; details: in vivo, po; how it was run: as §8
Homo sapiens [23] = assay: Toxicity in healthy human assessed as adverse events at 400 mg administered as single dose suspension coadministered with acidic carbonated beverage; assay type: organism-based; details: in vivo; how it was run: as §2
Homo sapiens [24] = assay: Toxicity in healthy human assessed as adverse events at 400 mg administered as single dose suspension coadministered with nutritional supplement and 4 mg loperamide as two 2 mg tablets; assay type: organism-based; details: in vivo; how it was run: as §2
Homo sapiens [25] = assay: Toxicity in healthy human assessed as dizziness at 400 mg BID, po administered as suspension for 7 days coadministered with nutritional supplement; assay type: organism-based; details: in vivo, 168 h; how it was run: as §6
Homo sapiens [26] = assay: AUC in fasted healthy human at 400 mg BID, po administered as suspension for 7 days; assay type: ADME, organism-based, Plasma; details: in vivo, 168 h; how it was run: as §4
[27] = Tmax in fasted healthy human at 400 mg administered as single dose suspension; assay type: ADME, organism-based; details: in vivo; how it was run: as §7
[28] = as §5; assay type: ADME, organism-based; set-up: dose 400 mg; remark: listed apart in the source
[29] = Half life in fasted healthy human at 400 mg administered as single dose suspension after 20 mins after consumption of high fat meal; assay type: ADME, organism-based; details: in vivo; how it was run: as §9
[30] = Half life in fasted healthy human at 400 mg administered as single dose suspension after consumption of high fat meal; assay type: ADME, organism-based; details: in vivo; how it was run: as §9

**Q.** Which AUC [1] does the source give for `CC[C@@H]([C@H](C)O)n1ncn(-c2ccc(N3CCN(c4ccc(OC[C@@H]5CO[C@@](Cn6cncn6)(c6ccc(F)cc6F)C5)cc4)CC3)cc2)c1=O` [POSACONAZOLE] here?
**A.** 4180 ng·h/mL

**Q.** And the Activity (Homo sapiens [2])?
**A.** 75%

**Q.** And the AUC [3]?
**A.** 7390 ng·h/mL

**Q.** And the CL/F (Homo sapiens [4])?
**A.** 21.2 L/h

**Q.** And the Vd/F [5]?
**A.** 2280 L

**Q.** What about the Cmax [6] of the same molecule?
**A.** 151 ng/mL

**Q.** What about the Activity (Homo sapiens [7]) of the same molecule?
**A.** 25%

**Q.** What about the Activity (Homo sapiens [8]) of the same molecule?
**A.** 25%

**Q.** What about the Cmax [9] of the same molecule?
**A.** 623 ng/mL

**Q.** And the Tmax [10]?
**A.** 4 h

**Q.** And the CL/F [11]?
**A.** 1620 mL/min

**Q.** What about the Cmax [12] of the same molecule?
**A.** 544 ng/mL

**Q.** What about the Tmax [13] of the same molecule?
**A.** 6 h

**Q.** What about the Cmax [14] of the same molecule?
**A.** 76.7 ng/mL

**Q.** What about the Tmax [15] of the same molecule?
**A.** 6 h

**Q.** And the CL/F [16]?
**A.** 823 mL/min

**Q.** What about the Cmax [17] of the same molecule?
**A.** 232 ng/mL

**Q.** What about the Tmax [18] of the same molecule?
**A.** 7 h

**Q.** And the AUC at 5 min [19]?
**A.** 10000 ng·h/mL

**Q.** What about the Vd/F [20] of the same molecule?
**A.** 1660 L

**Q.** What about the Activity (Homo sapiens [21]) of the same molecule?
**A.** 25%

**Q.** What about the Vd/F [22] of the same molecule?
**A.** 757 L

**Q.** And the Activity (Homo sapiens [23])?
**A.** 25%

**Q.** And the Activity (Homo sapiens [24])?
**A.** 38%

**Q.** What about the Activity (Homo sapiens [25]) of the same molecule?
**A.** 33%

**Q.** What about the AUC (Homo sapiens [26]) of the same molecule?
**A.** 52300 ng·h/mL

**Q.** And the Tmax [27]?
**A.** 5 h

**Q.** And the Cmax [28]?
**A.** 181 ng/mL

**Q.** And the half-life [29]?
**A.** 1360 min

**Q.** And the half-life [30]?
**A.** 1360 min
